Reference: ChEMBL document CHEMBL1130396, “Angiotensin analogues palmitoylated in positions 1 and 4” (J Med Chem, 1997)
Where a SMILES comes first, the peptide text is derived from it. [ ]: non-standard residue; d: D form. The star is where a group is joined. X1 = CCCCCCCCCCCCCCCC(=O)OCCC(=O)*; Palmitoyl = CCCCCCCCCCCCCCCC(=O)*; X2 = CCCCCCCCCCCCCCCCCC*; Sar = CNCC(=O)O

How the values were obtained:
[1] = species: Oryctolagus cuniculus; assay: Negative log of the dose of agonist that produces half-maximal contraction on rabbit aorta; type: functional
Outline: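 New Zealand rabbit thoracic aorta rings (5 mm) were held in oxygenated Krebs, pH 7.4, at 37 °C under 2 g tension and equilibrated for 90 min. Isometric contractions were recorded. Cumulative dose-response curves (5 × 10^-11–10^-5 M) were expressed as % of maximal Ang stimulation, and pD2 was taken as the negative log of the dose giving half-maximal contraction. At least three evaluations were done.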

[2] = molecular target: T1, Type-1 angiotensin II receptor (Bos taurus) (UniProt P25104); assay: Relative affinity for type 1 Angiotensin II receptor of bovine adrenocortical membranes compared to angiotensin
T1 sequence (whole entry): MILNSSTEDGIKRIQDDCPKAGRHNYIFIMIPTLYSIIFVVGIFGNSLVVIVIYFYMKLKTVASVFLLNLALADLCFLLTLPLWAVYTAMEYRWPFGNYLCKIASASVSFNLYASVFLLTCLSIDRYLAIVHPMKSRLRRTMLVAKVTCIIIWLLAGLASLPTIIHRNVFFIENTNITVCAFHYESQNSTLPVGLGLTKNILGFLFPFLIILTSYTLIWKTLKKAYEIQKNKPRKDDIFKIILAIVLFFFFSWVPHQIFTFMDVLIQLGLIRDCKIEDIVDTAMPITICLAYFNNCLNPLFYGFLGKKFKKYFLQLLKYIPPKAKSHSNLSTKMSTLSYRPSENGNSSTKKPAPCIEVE
Outline: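 Bovine adrenocortical membranes were incubated in 25 mM Tris/HCl (100 mM NaCl, 5 mM MgCl2, 0.2% BSA, pH 7.4) with peptide across 5 × 10^-11–10^-5 M and 30 pM [125I]Ang (final) for 45 min at 22 °C. Bound radioactivity was filtered and gamma-counted, with nonspecific binding defined by 1 µM Ang. […] At least three experiments were run in duplicate.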

[3] = molecular target: T2, Type-1 angiotensin II receptor (Oryctolagus cuniculus, UniProt P34976); assay: Negative log of the dose of antagonist (compound) that reduces response of a double dose of […] to that of a single dose, on rabbit aorta; type: functional, tissue-based; conditions: for Kb: read-out: pA2 (converted)
T2 sequence (P34976 whole entry): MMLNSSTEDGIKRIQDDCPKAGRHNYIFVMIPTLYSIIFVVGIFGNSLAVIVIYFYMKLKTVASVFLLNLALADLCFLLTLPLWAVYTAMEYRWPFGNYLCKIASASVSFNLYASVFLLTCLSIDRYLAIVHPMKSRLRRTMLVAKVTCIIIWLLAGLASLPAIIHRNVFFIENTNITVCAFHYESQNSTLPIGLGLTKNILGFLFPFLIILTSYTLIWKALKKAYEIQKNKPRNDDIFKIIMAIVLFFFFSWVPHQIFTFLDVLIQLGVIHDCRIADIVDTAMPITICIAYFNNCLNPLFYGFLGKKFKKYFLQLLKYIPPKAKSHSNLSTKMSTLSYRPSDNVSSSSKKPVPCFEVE
Outline: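 Rabbit thoracic aorta rings in oxygenated Krebs, pH 7.4, at 37 °C under 2 g tension were preincubated 10 min with single antagonist concentrations. Ang concentration-response curves were then run with and without antagonist. pA2 came from Schild plot, or was estimated from lower doses for long-acting analogues. Duration was followed by Ang curves at 30 min, 1.5 h and 3 h, washing every 20 min. At least three evaluations were done.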

[4] = molecular target: T3, Type-1 angiotensin II receptor (Bos taurus, UniProt P25104); assay: Dissociation constant for [125 I] Ang binding to type 1 Angiotensin II receptor of bovine adrenocortical membranes
T3 sequence (P25104 whole entry): T1 sequence (whole entry)

[5] = molecular target: T4, Type-1 angiotensin II receptor (Oryctolagus cuniculus) (UniProt P34976); assay: Relative affinity compared to the affinity of angiotensin II(Ang=100%) for Angiotensin II receptor, type 1 on rabbit aorta; type: tissue-based
T4 sequence (whole entry): T2 sequence (P34976 whole entry)

SMILES	RA [2]	Kd [4] [nM]	pD2 [1]	further results
CNCC(=O)N[C@@H](CCCN=C(N)N)C(=O)N[C@H](C(=O)N[C@@H](Cc1ccc(O)cc1)C(=O)N[C@H](C(=O)N[C@@H](Cc1c[nH]cn1)C(=O)N1CCC[C@H]1C(=O)N[C@@H](Cc1ccccc1)C(=O)O)C(C)C)C(C)C	–	–	8.57	–
CCCCCCCCCCCCCCCC(=O)Oc1ccc(C[C@H](NC(=O)[C@@H](NC(=O)[C@H](CCCN=C(N)N)NC(=O)CNC)C(C)C)C(=O)N[C@H](C(=O)N[C@@H](Cc2c[nH]cn2)C(=O)N2CCC[C@H]2C(=O)N[C@H](Cc2ccc3ccccc3c2)C(=O)O)C(C)C)cc1	2.57	–	–	–
CCCCCCCCCCCCCCCC(=O)Oc1ccc(C[C@H](NC(=O)[C@@H](NC(=O)[C@H](CCCN=C(N)N)NC(=O)CNC)C(C)C)C(=O)N[C@H](C(=O)N[C@@H](Cc2c[nH]cn2)C(=O)N2CCC[C@H]2C(=O)N[C@H](Cc2ccccc2)C(=O)O)C(C)C)cc1	162	–	–	–
CCCCCCCCCCCCCCCC(=O)Oc1ccc(C[C@H](NC(=O)[C@@H](NC(=O)[C@H](CCCNC(=N)N)NC(=O)CNC)C(C)C)C(=O)N[C@H](C(=O)N[C@@H](Cc2cnc[nH]2)C(=O)N2CCC[C@H]2C(=O)N[C@H](Cc2ccc3ccccc3c2)C(=O)O)C(C)C)cc1	–	224	–	Kb [3]: 102 nM
CCCCCCCCCCCCCCCC(=O)OC[C@H](NC(C)=O)C(=O)N[C@@H](CCCN=C(N)N)C(=O)N[C@H](C(=O)N[C@@H](Cc1ccc(O)cc1)C(=O)N[C@H](C(=O)N[C@@H](Cc1c[nH]cn1)C(=O)N1CCC[C@H]1C(=O)N[C@H](Cc1cccc2ccccc12)C(=O)O)C(C)C)C(C)C	0.21	–	–	pA2 [3]: < 5.5; pKd [4]: 5.65
CNCC(=O)N[C@@H](CCCN=C(N)N)C(=O)N[C@H](C(=O)N[C@@H](Cc1ccc(O)cc1)C(=O)N[C@H](C(=O)N[C@@H](Cc1c[nH]cn1)C(=O)N1CCC[C@H]1C(=O)N[C@H](Cc1ccc2ccccc2c1)C(=O)O)C(C)C)C(C)C	34.7	–	–	–
CCCCCCCCCCCCCCCC(=O)OC[C@H](NC(C)=O)C(=O)N[C@@H](CCCN=C(N)N)C(=O)N[C@H](C(=O)N[C@@H](Cc1ccc(O)cc1)C(=O)N[C@H](C(=O)N[C@@H](Cc1c[nH]cn1)C(=O)N1CCC[C@H]1C(=O)N[C@@H](Cc1ccccc1)C(=O)O)C(C)C)C(C)C (Ac-S(Palmitoyl)RVYVHPF-OH)	1.17	–	<5.5	–
CCCCCCCCCCCCCCCC(=O)Oc1ccc(C[C@H](NC(=O)[C@@H](NC(=O)[C@H](CCCN=C(N)N)NC(=O)CNC)C(C)C)C(=O)N[C@H](C(=O)N[C@@H](Cc2c[nH]cn2)C(=O)N2CCC[C@H]2C(=O)N[C@@H](Cc2ccccc2)C(=O)O)C(C)C)cc1 [listing 1 of 2 here]	–	3.55	–	Kb [3]: 36.3 nM
CCCCCCCCCCCCCCCC(=O)OC[C@H](NC(C)=O)C(=O)N[C@@H](CCCNC(=N)N)C(=O)N[C@H](C(=O)N[C@@H](Cc1ccc(O)cc1)C(=O)N[C@H](C(=O)N[C@@H](Cc1cnc[nH]1)C(=O)N1CCC[C@H]1C(=O)N[C@@H](Cc1ccccc1)C(=O)O)C(C)C)C(C)C (Ac-S(Palmitoyl)RVYVHPF-OH)	–	490	–	–
CCCCCCCCCCCCCCCC(=O)OCCC(=O)N[C@@H](CCCN=C(N)N)C(=O)N[C@H](C(=O)N[C@@H](Cc1ccc(O)cc1)C(=O)N[C@H](C(=O)N[C@@H](Cc1c[nH]cn1)C(=O)N1CCC[C@H]1C(=O)N[C@@H](Cc1ccccc1)C(=O)O)C(C)C)C(C)C (X1-RVYVHPF-OH)	0.21	2750	5.46	RA [5]: 0.13
CCCCCCCCCCCCCCCCCCOc1ccc(C[C@H](NC(=O)[C@@H](NC(=O)[C@H](CCCNC(=N)N)NC(=O)CNC)C(C)C)C(=O)N[C@H](C(=O)N[C@@H](Cc2cnc[nH]2)C(=O)N2CCC[C@H]2C(=O)N[C@@H](Cc2ccccc2)C(=O)O)C(C)C)cc1 (H-[Sar]RVY(X2)VHPF-OH)	–	1550	–	–
CC(=O)N[C@@H](CO)C(=O)N[C@@H](CCCN=C(N)N)C(=O)N[C@H](C(=O)N[C@@H](Cc1ccc(O)cc1)C(=O)N[C@H](C(=O)N[C@@H](Cc1c[nH]cn1)C(=O)N1CCC[C@H]1C(=O)N[C@H](Cc1cccc2ccccc12)C(=O)O)C(C)C)C(C)C	1.78	–	–	pA2 [3]: 6.99; pKd [4]: 6.49
CCCCCCCCCCCCCCCC(=O)Oc1ccc(C[C@H](NC(=O)[C@@H](NC(=O)[C@H](CCCN=C(N)N)NC(=O)CNC)C(C)C)C(=O)N[C@H](C(=O)N[C@@H](Cc2c[nH]cn2)C(=O)N2CCC[C@H]2C(=O)N[C@@H](Cc2ccccc2)C(=O)O)C(C)C)cc1 [listing 2 of 2 here]	–	–	7.61	–

Now from value to compound, other results behind:

RA [2]	Kd [4] [nM]	SMILES	pD2 [1]	further results
0.09	6460	CC(C)[C@H](NC(=O)[C@H](CCCN=C(N)N)NC(=O)CCO)C(=O)N[C@@H](Cc1ccc(O)cc1)C(=O)N[C@H](C(=O)N[C@@H](Cc1c[nH]cn1)C(=O)N1CCC[C@H]1C(=O)N[C@H](Cc1ccccc1)C(=O)O)C(C)C	–	Kb [3]: 4900 nM
100	–	CC[C@H](C)[C@H](NC(=O)[C@H](Cc1ccc(O)cc1)NC(=O)[C@@H](NC(=O)[C@H](CCCNC(=N)N)NC(=O)[C@@H](N)CC(=O)O)C(C)C)C(=O)N[C@@H](Cc1cnc[nH]1)C(=O)N1CCC[C@H]1C(=O)N[C@@H](Cc1ccccc1)C(=O)O [ANGIOTENSIN II]	8.33	RA [5]: 100
5.53	105	CC(C)[C@H](NC(=O)[C@H](CCCN=C(N)N)NC(=O)CCO)C(=O)N[C@@H](Cc1ccc(O)cc1)C(=O)N[C@H](C(=O)N[C@@H](Cc1c[nH]cn1)C(=O)N1CCC[C@H]1C(=O)N[C@@H](Cc1ccccc1)C(=O)O)C(C)C	7.23	RA [5]: 7.95
–	16.6	CNCC(=O)N[C@@H](CCCNC(=N)N)C(=O)N[C@H](C(=O)N[C@@H](Cc1ccc(O)cc1)C(=O)N[C@H](C(=O)N[C@@H](Cc1cnc[nH]1)C(=O)N1CCC[C@H]1C(=O)N[C@H](Cc1ccc2ccccc2c1)C(=O)O)C(C)C)C(C)C	–	Kb [3]: 7.94 nM
407	–	CNCC(=O)N[C@@H](CCCN=C(N)N)C(=O)N[C@H](C(=O)N[C@@H](Cc1ccc(O)cc1)C(=O)N[C@H](C(=O)N[C@@H](Cc1c[nH]cn1)C(=O)N1CCC[C@H]1C(=O)N[C@H](Cc1ccccc1)C(=O)O)C(C)C)C(C)C	–	RA [5]: 174
75.8	–	CC(C)[C@H](NC(=O)[C@H](CCCN=C(N)N)NC(=O)[C@@H](N)CO)C(=O)N[C@@H](Cc1ccc(O)cc1)C(=O)N[C@H](C(=O)N[C@@H](Cc1c[nH]cn1)C(=O)N1CCC[C@H]1C(=O)N[C@@H](Cc1ccccc1)C(=O)O)C(C)C (H-SRVYVHPF-OH)	7.68	RA [5]: 22.4
32.4	17.8	CC(=O)N[C@@H](CO)C(=O)N[C@@H](CCCN=C(N)N)C(=O)N[C@H](C(=O)N[C@@H](Cc1ccc(O)cc1)C(=O)N[C@H](C(=O)N[C@@H](Cc1c[nH]cn1)C(=O)N1CCC[C@H]1C(=O)N[C@@H](Cc1ccccc1)C(=O)O)C(C)C)C(C)C (Ac-SRVYVHPF-OH)	7.54	RA [5]: 16.2
–	7.59	CC(C)[C@H](NC(=O)[C@H](CCCNC(=N)N)NC(=O)[C@@H](N)CO)C(=O)N[C@@H](Cc1ccc(O)cc1)C(=O)N[C@H](C(=O)N[C@@H](Cc1cnc[nH]1)C(=O)N1CCC[C@H]1C(=O)N[C@@H](Cc1ccccc1)C(=O)O)C(C)C (H-SRVYVHPF-OH)	–	–
